Source: ChEMBL document CHEMBL5303300, “EUbOPEN Chemogenomics Library - Multiplex” (2023)
Several values for one entry are separate records, joined by “and”; a condition that tells them apart may be missing. Identical values can stand only once.

Tested on: HEK-293T
Experiment: Multiplex assay against HEK293T
Assay type: toxicity, cell-based
Settings: human, number of replicates 2
How it was run: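 Four dyes were applied at seeding to live cells: Hoechst33342, BioTracker Green Microtubule Cytoskeleton Dye, MitoTracker Red and Annexin V Alexa Fluor 680. Imaging after compound addition used a CQ1 microscope at 37°C and 5% CO2. CellPathfinder machine-learning gating then sorted cells into Hoechst high-intensity objects or normal cells, normal cells into healthy, pyknosed or fragmented nuclei, and pyknosed cells into mitotic or apoptotic, with tubulin, mitochondrial-mass and membrane-permeability phenotypes given as per cents of healthy-nucleus cells.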

[1] = 12 h, 1 µM, compound concentration 1 uM
[2] = 12 h, 10 µM, compound concentration 10 uM
[3] = 24 h, 1 µM, compound concentration 1 uM
[4] = 24 h, 10 µM, compound concentration 10 uM
[5] = 48 h, 1 µM, compound concentration 1 uM
[6] = 48 h, 10 µM, compound concentration 10 uM

SMILES: COc1cc(Nc2cnc(C#N)c(O[C@H](C)CN(C)C)n2)ncc1-c1cnn(C)c1
- Population Apoptotic (%) [1]: 43% and 40%
- Population Fragmented Nuclei (%) [1]: 3%
- Population Healthy Nuclei (%) [1]: 78% and 82%
- Population Hoechst High Intensity Objects (%) [1]: 4% and 7%
- Population Membrane Permeable-Phenotype (%) [1]: 5% and 3%
- Population Mitochondria Different-Phenotype (%) [1]: 19% and 14%
- Population Mitotic Cells (%) [1]: 56% and 59%
- Population Normal (%) [1]: 95% and 92%
- Population Pyknosed Nuclei (%) [1]: 18% and 14%
- Population Tubulin-Different-Phenotype (%) [1]: 54% and 50%
- Total Cell Count [1]: 593 and 622
- Population Apoptotic (%) [2]: 59% and 57%
- Population Fragmented Nuclei (%) [2]: 2%
- Population Healthy Nuclei (%) [2]: 62% and 75%
- Population Hoechst High Intensity Objects (%) [2]: 6% and 4%
- Population Membrane Permeable-Phenotype (%) [2]: 5% and 3%
- Population Mitochondria Different-Phenotype (%) [2]: 45% and 52%
- Population Mitotic Cells (%) [2]: 40% and 43%
- Population Normal (%) [2]: 93% and 95%
- Population Pyknosed Nuclei (%) [2]: 35% and 21%
- Population Tubulin-Different-Phenotype (%) [2]: 87% and 90%
- Total Cell Count [2]: 383 and 486
- Population Apoptotic (%) [3]: 28% and 26%
- Population Fragmented Nuclei (%) [3]: 5%
- Population Healthy Nuclei (%) [3]: 84% and 80%
- Population Hoechst High Intensity Objects (%) [3]: 8% and 7%
- Population Membrane Permeable-Phenotype (%) [3]: 4%
- Population Mitochondria Different-Phenotype (%) [3]: 11% and 14%
- Population Mitotic Cells (%) [3]: 71% and 73%
- Population Normal (%) [3]: 91% and 92%
- Population Pyknosed Nuclei (%) [3]: 9% and 13%
- Population Tubulin-Different-Phenotype (%) [3]: 46% and 41%
- Total Cell Count [3]: 801 and 735
- Population Apoptotic (%) [4]: 63% and 69%
- Population Fragmented Nuclei (%) [4]: 2% and 3%
- Population Healthy Nuclei (%) [4]: 76% and 78%
- Population Hoechst High Intensity Objects (%) [4]: 9% and 10%
- Population Membrane Permeable-Phenotype (%) [4]: 3% and 4%
- Population Mitochondria Different-Phenotype (%) [4]: 47% and 42%
- Population Mitotic Cells (%) [4]: 36% and 30%
- Population Normal (%) [4]: 90% and 89%
- Population Pyknosed Nuclei (%) [4]: 20% and 18%
- Population Tubulin-Different-Phenotype (%) [4]: 85% and 82%
- Total Cell Count [4]: 524 and 415
- Population Apoptotic (%) [5]: 31% and 47%
- Population Fragmented Nuclei (%) [5]: 9% and 7%
- Population Healthy Nuclei (%) [5]: 79% and 80%
- Population Hoechst High Intensity Objects (%) [5]: 9% and 8%
- Population Membrane Permeable-Phenotype (%) [5]: 6% and 8%
- Population Mitochondria Different-Phenotype (%) [5]: 8% and 11%
- Population Mitotic Cells (%) [5]: 68% and 52%
- Population Normal (%) [5]: 90% and 91%
- Population Pyknosed Nuclei (%) [5]: 10% and 12%
- Population Tubulin-Different-Phenotype (%) [5]: 39% and 46%
- Total Cell Count [5]: 1105 and 1012
- Population Apoptotic (%) [6]: 71% and 67%
- Population Fragmented Nuclei (%) [6]: 3%
- Population Healthy Nuclei (%) [6]: 44% and 52%
- Population Hoechst High Intensity Objects (%) [6]: 12% and 11%
- Population Membrane Permeable-Phenotype (%) [6]: 4%
- Population Mitochondria Different-Phenotype (%) [6]: 69% and 77%
- Population Mitotic Cells (%) [6]: 28% and 32%
- Population Normal (%) [6]: 87% and 88%
- Population Pyknosed Nuclei (%) [6]: 52% and 43%
- Population Tubulin-Different-Phenotype (%) [6]: 81% and 89%
- Total Cell Count [6]: 374 and 473

SMILES: CCN1CCN(Cc2ccc(C(=O)Nc3ccc(C)c(Oc4ccc5c(c4)CC(=O)N5)c3)cc2C(F)(F)F)CC1.Cl.Cl
- Population Apoptotic (%) [1]: 43% and 61%
- Population Fragmented Nuclei (%) [1]: 3% and 7%
- Population Healthy Nuclei (%) [1]: 83% and 79%
- Population Hoechst High Intensity Objects (%) [1]: 6% and 8%
- Population Membrane Permeable-Phenotype (%) [1]: 2%
- Population Mitochondria Different-Phenotype (%) [1]: 24% and 20%
- Population Mitotic Cells (%) [1]: 56% and 38%
- Population Normal (%) [1]: 93% and 91%
- Population Pyknosed Nuclei (%) [1]: 12% and 13%
- Population Tubulin-Different-Phenotype (%) [1]: 64% and 61%
- Total Cell Count [1]: 609 and 592
- Population Apoptotic (%) [2]: 68% and 69%
- Population Fragmented Nuclei (%) [2]: 6% and 5%
- Population Healthy Nuclei (%) [2]: 80% and 81%
- Population Hoechst High Intensity Objects (%) [2]: 12% and 10%
- Population Membrane Permeable-Phenotype (%) [2]: 6% and 2%
- Population Mitochondria Different-Phenotype (%) [2]: 30% and 42%
- Population Mitotic Cells (%) [2]: 31% and 30%
- Population Normal (%) [2]: 87% and 89%
- Population Pyknosed Nuclei (%) [2]: 13% and 12%
- Population Tubulin-Different-Phenotype (%) [2]: 96% and 95%
- Total Cell Count [2]: 598 and 606
- Population Apoptotic (%) [3]: 40% and 52%
- Population Fragmented Nuclei (%) [3]: 4% and 3%
- Population Healthy Nuclei (%) [3]: 88% and 89%
- Population Hoechst High Intensity Objects (%) [3]: 7% and 8%
- Population Membrane Permeable-Phenotype (%) [3]: 2%
- Population Mitochondria Different-Phenotype (%) [3]: 9%
- Population Mitotic Cells (%) [3]: 59% and 47%
- Population Normal (%) [3]: 92% and 91%
- Population Pyknosed Nuclei (%) [3]: 7% and 6%
- Population Tubulin-Different-Phenotype (%) [3]: 45% and 47%
- Total Cell Count [3]: 907 and 801
- Population Apoptotic (%) [4]: 58% and 78%
- Population Fragmented Nuclei (%) [4]: 7% and 5%
- Population Healthy Nuclei (%) [4]: 78% and 81%
- Population Hoechst High Intensity Objects (%) [4]: 15%
- Population Membrane Permeable-Phenotype (%) [4]: 4% and 2%
- Population Mitochondria Different-Phenotype (%) [4]: 40% and 44%
- Population Mitotic Cells (%) [4]: 41% and 21%
- Population Normal (%) [4]: 84%
- Population Pyknosed Nuclei (%) [4]: 14% and 12%
- Population Tubulin-Different-Phenotype (%) [4]: 97% and 95%
- Total Cell Count [4]: 517 and 556
- Population Apoptotic (%) [5]: 12% and 23%
- Population Fragmented Nuclei (%) [5]: 10% and 6%
- Population Healthy Nuclei (%) [5]: 85% and 87%
- Population Hoechst High Intensity Objects (%) [5]: 9% and 8%
- Population Membrane Permeable-Phenotype (%) [5]: 5% and 3%
- Population Mitochondria Different-Phenotype (%) [5]: 0% and 1%
- Population Mitotic Cells (%) [5]: 87% and 76%
- Population Normal (%) [5]: 90% and 91%
- Population Pyknosed Nuclei (%) [5]: 4% and 5%
- Population Tubulin-Different-Phenotype (%) [5]: 22% and 28%
- Total Cell Count [5]: 2293 and 1602
- Population Apoptotic (%) [6]: 75%
- Population Fragmented Nuclei (%) [6]: 10% and 14%
- Population Healthy Nuclei (%) [6]: 76% and 73%
- Population Hoechst High Intensity Objects (%) [6]: 14% and 17%
- Population Membrane Permeable-Phenotype (%) [6]: 13% and 5%
- Population Mitochondria Different-Phenotype (%) [6]: 12% and 13%
- Population Mitotic Cells (%) [6]: 25%
- Population Normal (%) [6]: 85% and 82%
- Population Pyknosed Nuclei (%) [6]: 12%
- Population Tubulin-Different-Phenotype (%) [6]: 94% and 93%
- Total Cell Count [6]: 709 and 749

SMILES: CCCNc1ccc2ncc(-c3ccncc3)n2n1
- Population Apoptotic (%) [1]: 56% and 50%
- Population Fragmented Nuclei (%) [1]: 3% and 4%
- Population Healthy Nuclei (%) [1]: 81% and 85%
- Population Hoechst High Intensity Objects (%) [1]: 7% and 8%
- Population Membrane Permeable-Phenotype (%) [1]: 2%
- Population Mitochondria Different-Phenotype (%) [1]: 26% and 15%
- Population Mitotic Cells (%) [1]: 43% and 49%
- Population Normal (%) [1]: 92% and 91%
- Population Pyknosed Nuclei (%) [1]: 14% and 9%
- Population Tubulin-Different-Phenotype (%) [1]: 64% and 54%
- Total Cell Count [1]: 500 and 609
- Population Apoptotic (%) [2]: 55% and 50%
- Population Fragmented Nuclei (%) [2]: 4% and 5%
- Population Healthy Nuclei (%) [2]: 89% and 87%
- Population Hoechst High Intensity Objects (%) [2]: 6% and 5%
- Population Membrane Permeable-Phenotype (%) [2]: 2% and 1%
- Population Mitochondria Different-Phenotype (%) [2]: 32% and 26%
- Population Mitotic Cells (%) [2]: 44% and 50%
- Population Normal (%) [2]: 93% and 94%
- Population Pyknosed Nuclei (%) [2]: 6% and 7%
- Population Tubulin-Different-Phenotype (%) [2]: 62% and 61%
- Total Cell Count [2]: 481 and 583
- Population Apoptotic (%) [3]: 60% and 48%
- Population Fragmented Nuclei (%) [3]: 5% and 7%
- Population Healthy Nuclei (%) [3]: 88% and 86%
- Population Hoechst High Intensity Objects (%) [3]: 11% and 15%
- Population Membrane Permeable-Phenotype (%) [3]: 3% and 2%
- Population Mitochondria Different-Phenotype (%) [3]: 17% and 6%
- Population Mitotic Cells (%) [3]: 39% and 51%
- Population Normal (%) [3]: 88% and 84%
- Population Pyknosed Nuclei (%) [3]: 6%
- Population Tubulin-Different-Phenotype (%) [3]: 47% and 48%
- Total Cell Count [3]: 684 and 692
- Population Apoptotic (%) [4]: 66% and 48%
- Population Fragmented Nuclei (%) [4]: 2% and 4%
- Population Healthy Nuclei (%) [4]: 87%
- Population Hoechst High Intensity Objects (%) [4]: 8% and 9%
- Population Membrane Permeable-Phenotype (%) [4]: 1%
- Population Mitochondria Different-Phenotype (%) [4]: 41% and 35%
- Population Mitotic Cells (%) [4]: 33% and 51%
- Population Normal (%) [4]: 91% and 90%
- Population Pyknosed Nuclei (%) [4]: 9% and 8%
- Population Tubulin-Different-Phenotype (%) [4]: 64% and 66%
- Total Cell Count [4]: 490 and 643
- Population Apoptotic (%) [5]: 52% and 37%
- Population Fragmented Nuclei (%) [5]: 14%
- Population Healthy Nuclei (%) [5]: 80% and 81%
- Population Hoechst High Intensity Objects (%) [5]: 16% and 21%
- Population Membrane Permeable-Phenotype (%) [5]: 3% and 1%
- Population Mitochondria Different-Phenotype (%) [5]: 5% and 6%
- Population Mitotic Cells (%) [5]: 47% and 62%
- Population Normal (%) [5]: 83% and 78%
- Population Pyknosed Nuclei (%) [5]: 4%
- Population Tubulin-Different-Phenotype (%) [5]: 33% and 47%
- Total Cell Count [5]: 935 and 824
- Population Apoptotic (%) [6]: 55% and 68%
- Population Fragmented Nuclei (%) [6]: 4% and 3%
- Population Healthy Nuclei (%) [6]: 82% and 86%
- Population Hoechst High Intensity Objects (%) [6]: 15% and 8%
- Population Membrane Permeable-Phenotype (%) [6]: 2% and 1%
- Population Mitochondria Different-Phenotype (%) [6]: 49% and 55%
- Population Mitotic Cells (%) [6]: 44% and 31%
- Population Normal (%) [6]: 84% and 91%
- Population Pyknosed Nuclei (%) [6]: 13% and 9%
- Population Tubulin-Different-Phenotype (%) [6]: 70% and 66%
- Total Cell Count [6]: 503 and 413
